What all share (assay type): functional
Test [1] has as its system Digitaria sanguinalis. Kind of test: Herbicidal activity against Digitaria sanguinalis (hairy crabgrass) assessed as growth inhibition at 150 g of active ingredient/ha administered using post-emergence treatment measured 15 days post treatment protocol under greenhouse conditions. A digest of the protocol: (§1)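 Test agents were formulated as 100 g/L emulsified concentrates (DMF solvent, TW-80 emulsifier), diluted with water and sprayed postemergence on pot-grown weeds. Seeds were sown 1-3 cm deep in clay soil (pH 6.5, 1.6% organic matter, 37.3% clay, CEC […]) and grown at 15–30 °C in a greenhouse. Dicots were treated at the two-leaf stage. Untreated and DMF-treated plants served as controls. Activity was scored visually 15 days after treatment.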

In test [2] the test system is Echinochloa crus-galli. Briefly: Herbicidal activity against Echinochloa crus-galli (barnyard grass) assessed as growth inhibition at 150 g of active ingredient/ha administered using post-emergence treatment measured 15 days post treatment protocol under greenhouse conditions. Summed up:
as §1

The test system of test [3] is Setaria viridis. Kind of test: Herbicidal activity against Setaria viridis (green foxtail) assessed as growth inhibition at 150 g of active ingredient/ha administered using post-emergence treatment measured 15 days post treatment protocol under greenhouse conditions. A digest of the protocol: as §1
Test [4] concerns Chenopodium album. Briefly: Herbicidal activity against Chenopodium album assessed as growth inhibition at 150 g of active ingredient/ha administered using post-emergence treatment measured 15 days post treatment protocol under greenhouse conditions. A digest of the protocol:
as §1

Test [5] has as its system Amaranthus retroflexus. Kind of test: Herbicidal activity against Amaranthus retroflexus assessed as growth inhibition at 150 g of active ingredient/ha administered using post-emergence treatment measured 15 days post treatment protocol under greenhouse conditions. Summed up:
as §1

Test [6] deals with Brassica juncea. Kind of test: Herbicidal activity against Brassica juncea assessed as growth inhibition at 150 g of active ingredient/ha administered using post-emergence treatment measured 15 days post treatment protocol under greenhouse conditions. Summed up:
as §1

Molecules are shown by their SMILES. Where only a bound is given, the exact number is not on record here.

Regarding `Cc1nn(-c2cc(N3C(=O)c4ccccc4C3=O)c(Br)cc2F)c(=O)n1C(F)F`, the “growth inhibition (GI)” value in test [1] is over 80%; in test [2], 50%; in test [3], over 80%; in test [4], over 80%; in test [5], 100%; in test [6] it was over 80%.

As to `Cc1nn(-c2cc(N3C(=O)c4ccccc4C3=O)c(Cl)cc2Cl)c(=O)n1C(F)F`, the “growth inhibition (GI)” value in test [1] is on record as 50%; in test [2], 50%; in test [3] it was 50%; in test [4], 100%; in test [5] it was 100%; in test [6] it was under 50%.

As for `Cc1nn(-c2cc(N3C(=O)c4ccccc4C3=O)c(F)cc2Br)c(=O)n1C(F)F`, the “growth inhibition (GI)” value in test [1], in test [2], in test [3], in test [4], in test [5] and in test [6] was under 50% each time.

Turning to `Cc1nn(-c2cc(N3C(=O)c4ccccc4C3=O)ccc2Cl)c(=O)n1C(F)F`, the “growth inhibition (GI)” value in test [1], in test [2], in test [3], in test [4], in test [5] and in test [6] was under 50% in each case.

With `Cc1nn(-c2cc(N3C(=O)C4=C(CCCC4)C3=O)c(Br)cc2F)c(=O)n1C(F)F`, the “growth inhibition (GI)” value in test [1] is given as 50%; in test [2] it was 50%; in test [3], 50%; in test [4] it was 100%; in test [5], 100%; in test [6], under 50%.

As to `Cc1nn(-c2cc(N3C(=O)C4=C(CCCC4)C3=O)c(Cl)cc2Cl)c(=O)n1C(F)F`, the “growth inhibition (GI)” value is 50% in test [1]; 50% in test [2]; 50% in test [3]; 100% in test [4]; 100% in test [5]; under 50% in test [6].

`Cc1nn(-c2cc(N3C(=O)C4=C(CCCC4)C3=O)c(F)cc2Br)c(=O)n1C(F)F`: the “growth inhibition (GI)” value is reported as under 50% in test [1]; under 50% in test [2]; under 50% in test [3]; under 50% in test [4]; 50% in test [5]; 50% in test [6].

Consider `Cc1nn(-c2cc(N3C(=O)C4=C(CCCC4)C3=O)ccc2Cl)c(=O)n1C(F)F`, for which the “growth inhibition (GI)” value in test [1], in test [2], in test [3], in test [4], in test [5] and in test [6] was under 50% throughout.

In the case of `Cc1nn(-c2cc(N3C(=O)C4CCCCC4C3=O)c(Br)cc2F)c(=O)n1C(F)F` (stereo not given), the “growth inhibition (GI)” value in test [1] is 50%; in test [2] it was 50%; in test [3] it was 50%; in test [4], 100%; in test [5], 100%; in test [6], 50%.

As for `Cc1nn(-c2cc(N3C(=O)C4CCCCC4C3=O)c(Cl)cc2Cl)c(=O)n1C(F)F` (stereo not given), the “growth inhibition (GI)” value is listed as under 50% in test [1]; under 50% in test [2]; under 50% in test [3]; over 80% in test [4]; 100% in test [5]; under 50% in test [6].

In the case of `Cc1nn(-c2cc(N3C(=O)C4CCCCC4C3=O)c(F)cc2Br)c(=O)n1C(F)F` (stereo not given), the “growth inhibition (GI)” value in test [1] is reported as under 50%; in test [2], under 50%; in test [3], under 50%; in test [4] it was 50%; in test [5], under 50%; in test [6], 50%.

As to `Cc1nn(-c2cc(N3C(=O)C4CCCCC4C3=O)ccc2Cl)c(=O)n1C(F)F` (stereo not given), the “growth inhibition (GI)” value in test [1], in test [2], in test [3], in test [4], in test [5] and in test [6] was under 50% throughout.

As to `Cc1nn(-c2cc(NC(=O)Nc3ccccc3)ccc2Cl)c(=O)n1C(F)F`, the “growth inhibition (GI)” value in test [1], in test [2], in test [3], in test [4], in test [5] and in test [6] was under 50% in each case.

Consider `Cc1nn(-c2cc(NC(=O)Nc3ccc(Cl)cc3)ccc2Cl)c(=O)n1C(F)F`, for which the “growth inhibition (GI)” value in test [1], in test [2], in test [3], in test [4], in test [5] and in test [6] was under 50% in each case.

On to `Cc1nn(-c2cc(NC(=O)Nc3ccccc3)c(Br)cc2F)c(=O)n1C(F)F`, for which the “growth inhibition (GI)” value in test [1], in test [2], in test [3], in test [4], in test [5] and in test [6] was under 50% in each case.

As for `Cc1nn(-c2cc(NC(=O)Nc3ccc(Cl)cc3)c(Br)cc2F)c(=O)n1C(F)F`, the “growth inhibition (GI)” value in test [1], in test [2], in test [3], in test [4], in test [5] and in test [6] was under 50% each time.

Consider `Cc1nn(-c2cc(NC(=O)Nc3ccccc3)c(F)cc2Br)c(=O)n1C(F)F`, for which the “growth inhibition (GI)” value in test [1], in test [2], in test [3], in test [4], in test [5] and in test [6] was under 50% throughout.

Consider `Cc1nn(-c2cc(NC(=O)Nc3ccc(Cl)cc3)c(F)cc2Br)c(=O)n1C(F)F`, for which the “growth inhibition (GI)” value in test [1], in test [2], in test [3], in test [4], in test [5] and in test [6] was under 50% each time.

As for `Cc1nn(-c2cc(NC(=O)Nc3ccccc3)c(Cl)cc2Cl)c(=O)n1C(F)F`, the “growth inhibition (GI)” value in test [1], in test [2], in test [3], in test [4], in test [5] and in test [6] was under 50% throughout.

In the case of `Cc1nn(-c2cc(NC(=O)Nc3ccc(Cl)cc3)c(Cl)cc2Cl)c(=O)n1C(F)F`, the “growth inhibition (GI)” value in test [1], in test [2], in test [3], in test [4], in test [5] and in test [6] was under 50% in each case.

These data come from ChEMBL document CHEMBL3046880, “Syntheses and herbicidal activities of novel triazolinone derivatives” (J Agric Food Chem, 2008).
